The values below come from paper PMC6997517 (EBioMedicine, 2020).

Series [1] relates to mice with IMQ-induced psoriasis-like disease. Briefly: Histology and immunohistochemistry of back skin, psoriasis model. The settings on record: immunohistochemistry. Type of series: in vivo, mouse (C57BL/6). Put shortly: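 Back-skin lesions from imiquimod-treated C57BL/6 mice fixed in 4% paraformaldehyde, paraffin-embedded and sectioned at 7 μm. H&E staining used for epidermal/dermal thickness, measured by microscopy. Immunohistochemistry done with HRP/DAB detection using primary antibodies to CD68, CD4 and IL-17.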

A further series concerns CIA mice. In words: Collagen-induced arthritis. The series is classed as in vivo, mouse (DBA/1 J). The settings on record: TIP3 10 nmol/g or MTX 2 mg/kg, i.p. daily from day 22. Put shortly: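 Male DBA/1J mice (6–7 weeks, 20–23 g) immunised at tail base with 100 μg chicken type II collagen in an equal volume of complete Freund's adjuvant (day 0), boosted day 20. Groups of n = 7. Test compound (2·5 or 10 nmol/g) or methotrexate (2 mg/kg) in saline given i.p. once daily from day 22. Body weight, paw volume and arthritis index tracked. […] (maximum 16), twice weekly.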

Series [2] has as its system TLR4. Briefly: Cytokine ELISA, LPS-stimulated RAW264.7 cells. The series is classed as cell-based, murine. The settings on record: n ≥ 3. Put shortly:
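Murine macrophages seeded at 2 × 10^5/well (96-well) or 5 × 10^5/well (24-well) and grown overnight, then treated with test compound and LPS. After 24 h treatment, secreted IFN-β was measured by pre-coated mouse IFN-β ELISA. Mouse IL-6 and mouse TNF-α were measured by ELISA kits.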

The subject of series [3] is TLR4. In words: Western blot, LPS-stimulated RAW264.7 cells. The series is classed as cell-based, murine. The note with it: for expression of MAPKs: Supp Fig. 1c (p-ERK, p-JNK, p-p38). The gist of the method:
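Total protein extracted with M-PER reagent and quantified by BCA. Membranes incubated with primary antibodies overnight at 4 °C, washed in PBS/0·1% Tween 20, then HRP-conjugated secondary (1:1000) for 2 h. Bands detected by enhanced chemiluminescence, with β-actin as loading reference.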
(Immunoblotting shows a protein as a band on a membrane.)

Another series deals with RAW264.7 cells. In words: MTT cell viability, RAW264.7 cells. Type of series: cell-based, murine. The settings on record: ≤50 µM. The gist of the method: (§1)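 MTT colourimetric viability assay. HEK-Blue hTLR4 cells (high-glucose DMEM, 10% FBS, normocin) seeded at 5 × 10^4/well. RAW264.7 cells seeded at 2 × 10^5/well. Both grown overnight before exposure to test compound.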

For series [4], the system named is TLR4 (HEK-Blue™ hTLR4 cells). In words: SEAP activity assay. The note with it: LPS-stimulated; absorbance at 620 nm; n ≥ 3. Type of series: cell-based, human. Put shortly: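 Seeded at 2 × 10^5/well (24-well) and grown overnight, then treated with a range of test-compound concentrations with or without LPS. Supernatants heat-treated at 65 °C for 10 min. SEAP (NF-κB reporter) detected with HEK-Blue detection medium.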

In series [5] the test system is multiple TLR signalling pathways. The settings on record: ref [44]; cited from earlier work.
The next series concerns HEK-Blue™ hTLR4 cells. In words: MTT cell viability, HEK-Blue hTLR4 cells. The series is classed as cell-based, human. The note with it: n ≥ 3. Put shortly: as §1

`CN(Cc1cnc2nc(N)nc(N)c2n1)c1ccc(C(=O)N[C@@H](CCC(=O)O)C(=O)O)cc1` [MTX, methotrexate, reference compound]: in series [1], the “overexpression of CD4 in skin” value was “just as in the MTX-treated group”, the “overexpression of CD68 in skin” value was “just as in the MTX-treated group” and the “overexpression of IL-17 in skin” value is “just as in the MTX-treated group”. In addition, the “loss of body weight” value in the series with CIA mice is recorded as “not observed”. The arthritis index result with CIA mice (maximal score 16) is “significantly decreased”. The “relative paw volume (large paw volume)” value in the series with CIA mice (plethysmometer) is “TIP3 (10 nmol/g)- and MTX-injected mice did not”.

With DYDVCVCH [TIP3 w/o CPP], the “LPS-induced TNF-α secretion” value in the series on TLR4 [2] is “did not have any modulatory effect on TNF-α secretion”. For the same compound, in the series with TLR4 [3], the Iκ-Bα degradation entry is “neither peptide inhibited Iκ-Bα degradation”; the “phosphorylation of p65 subunit of NF-κB (p-p65)” value is on record as “neither peptide inhibited Iκ-Bα degradation, phosphorylation of the p65 subunit of NF-κB (p-p65)”; the “expression of MAPKs” value was “neither peptide inhibited Iκ-Bα degradation, phosphorylation of the p65 subunit of NF-κB (p-p65), or the expression of mitogen-activated protein kinase (MAPKs)”. Also, in the series on RAW264.7 cells, the cell viability entry was “did not affect the cell viability at ≤50 µM”.

Regarding “KKWKMRRNQFWIKIQR [CPP, reference compound]”, in the series on TLR4 [2], the “LPS-induced TNF-α secretion” value is listed as “did not have any modulatory effect on TNF-α secretion”. Besides, in the series on TLR4 [3], the Iκ-Bα degradation result is listed as “neither peptide inhibited Iκ-Bα degradation”; the “phosphorylation of p65 subunit of NF-κB (p-p65)” value is “neither peptide inhibited Iκ-Bα degradation, phosphorylation of the p65 subunit of NF-κB (p-p65)”; the “expression of MAPKs” value is reported as “neither peptide inhibited Iκ-Bα degradation, phosphorylation of the p65 subunit of NF-κB (p-p65), or the expression of mitogen-activated protein kinase (MAPKs)”. Also, in the series with RAW264.7 cells, the cell viability entry is “did not affect the cell viability at ≤50 µM”.

Regarding TIPLLS [TIP2], the “inhibition of LPS-induced SEAP activity (NF-κB)” value in series [4] is reported as “TIP3, but not TIP2, hampered the LPS-induced SEAP activity”. For the same compound, the TLR signalling inhibition entry in series [5] was “TIP1, but not TIP2, abrogates multiple TLR signalling pathways”. In addition, the “cell viability / cytotoxicity” value with HEK-Blue™ hTLR4 cells (12·5 to 50 μM) is listed as “did not show any significant cytotoxicity”; with HEK-Blue™ hTLR4 cells (high concentration, 100 μM), “slight cytotoxicity”.
